Test results reported in ChEMBL document CHEMBL1122075, “Absolute stereochemistry and dopaminergic activity of enantiomers of 2,3,4,5-tetrahydro-7,8-dihydroxy-1-phenyl-1H-3-benzazepine” (J Med Chem, 1982).

Key:
[1] = biological target: Adenylate cyclase; experiment: Tested for ability to stimulate dopamine sensitive adenylate cyclase in rat caudate homogenate
How it was run: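 Rat striatal homogenates; dopamine-sensitive adenylate cyclase stimulation read as cyclic AMP production. EC50 is the molar concentration giving half-maximal stimulation of cAMP production over the concentration range tested.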

[2] = organism: Canis familiaris; experiment: Compound was tested for its renal vasodilator activity in dogs.; format: functional; details: Canis lupus familiaris
How it was run: (§1)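 Dogs anesthetized and surgically prepared for electromagnetic renal blood flow measurement, with carotid arterial pressure recorded. Drug infused into an antecubital vein at progressively increasing (generally threefold) concentrations to give cumulative dose-response data. RVR = mean arterial pressure / mean renal blood flow. ED15 is the average maximum cumulative dose lowering RVR by 15%.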

[3] = organism: Canis familiaris; experiment: Renal vascular resistance (RVR) in dog was determined; format: functional, Canis lupus familiaris; how it was run: as §1
[4] = organism: Rattus norvegicus; experiment: Ability to induce contralateral rotations in rats having lesions in the substantia nigra.; format: functional
How it was run: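 Rotation counts in rats carrying unilateral left substantia nigra lesions. RD500 is the dose calculated to give 500 body rotations over a 2-h test period.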

[5] = organism: Rattus norvegicus; experiment: Compound was tested for maximum response, the percent of cyclic AMP induced by 5 x 10 E-5 M dopamine
[6] = organism: Canis familiaris; experiment: Renal vascular resistance (RVR) in dog was determined; Not statistically significant; format: functional, Canis lupus familiaris; how it was run: as §1
[7] = organism: Canis familiaris; experiment: Percent av maximum in dog was determined; Expressed as av max (%); format: functional, Canis lupus familiaris
[8] = organism: Rattus norvegicus; experiment: Compound was tested for maximum response, the percent of cyclic AMP induced by 1 x 10 E-4 M dopamine; format: functional

| EC50 [1] [nM] | Compound | ED15 [2] [mg/kg] | RVR [3] | RD500 [4] [mg/kg] | Max response [5] [%] | RVR [6] | Activity [7] [%] | Max response [8] [%] |
| --- | --- | --- | --- | --- | --- | --- | --- | --- |
| 32 | Cl.Oc1cc2c(cc1O)[C@@H](c1ccccc1)CNCC2 | 0.025 | 18 | 0.5 | 66 | – | – | – |
| – | Cl.Oc1cc2c(cc1O)[C@H](c1ccccc1)CNCC2 | > 0.55 | – | > 2 | – | 9 | 9 | 27 |
| 71 | Cl.Oc1cc2c(cc1O)C(c1ccccc1)CNCC2 (racemic) | 0.031 | 19 | 0.7 | 68 | – | – | – |

| Compound | EC50 [1] [nM] | ED15 [2] [mg/kg] | RVR [3] | RD500 [4] [mg/kg] | Max response [5] [%] | RVR [6] | Activity [7] [%] | Max response [8] [%] |
| --- | --- | --- | --- | --- | --- | --- | --- | --- |
| NCCc1ccc(O)c(O)c1 [DOPAMINE] | 3500 | 0.0027 | – | – | – | – | – | – |
